The results in this text go back to the RNAGym collection of RNA variant scans (doi:10.1126/science.aae0568).

This sample holds only a part of the variants without activity. Some results are limits rather than exact numbers.

The chains are these.
B1: tRNA (parent)
chain: GUUCCGUUGGCGUAAUGGUAACGCGUCUCCCUCCUAAGGAGAAGACUGCGGGUUCGAGUCCCGUACGGAACG

Variants of B1 are the subject of the data set. The experiment in a line: yeast fitness relative to wild type (ratio to wild type); higher = fitter; tRNA-Arg(CCU), competitive growth, 37 C, YPD. The gist of the method:
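Genotype frequency changes were the basis for Darwinian fitness relative to wild type. The frequencies came from 100-nucleotide paired-end sequencing of gene amplicons from the start population and each end population of pooled yeast strains with tRNA-Arg(CCU) gene variants at the native locus. Competition ran in YPD at 37°C for 24 hours in six replicates, genotypes needed ≥ 100 starting reads, and estimates < 0.5 were set to 0.5.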
For C24G C30U C34A C60U, the yeast fitness is not above 0.5.

With C24G U26C A37G U54G C61G, the yeast fitness was 0.51.

C24G G44A C55U: the yeast fitness was not above 0.5.

Consider C24U A43U U47G G67A, for which the yeast fitness amounted to 0.53.

For C24G C62G, the yeast fitness is 0.541.

As for C24G C62U, the yeast fitness came to 0.562.

Turning to C24G G25C C27A U59A C62A, the yeast fitness was not above 0.5.

Turning to C24G C33U C62A A70G, the yeast fitness was not above 0.5.

C24U A40U: the yeast fitness is 0.78.

On to C24U A40C, for which the yeast fitness came to 0.806.

Turning to C24G G41A G51A, the yeast fitness was not above 0.5.

As for C24G U32A A43G G50A A65C, the yeast fitness was not above 0.5.

Turning to C24G A37G G63C C66G, the yeast fitness was not above 0.5.

As for C24G G25A G48A, the yeast fitness amounted to 0.697.

C24U A43U C66U: the yeast fitness came to 0.801.

With C24G C33G A36C A37C A42C C60U G67U, the yeast fitness is not above 0.5.

As for C24U A42U G52C G63A, the yeast fitness is not above 0.5.

For C24G C55U U64A, the yeast fitness worked out at 0.674.

As for C24G C27U G52C, the yeast fitness is 0.566.

On to C24G U59C, for which the yeast fitness is 0.65.

For the variant C24G C34G G38C C62G A69C, the yeast fitness is not above 0.5.

For the variant C24G C31G G51A, the yeast fitness was not above 0.5.

On to C24G G39C, for which the yeast fitness amounted to 0.608.

For C24G A42U A45C, the yeast fitness was not above 0.5.

Turning to C24G A42G A65G, the yeast fitness is not above 0.5.

Take C24G C31U G41C C46G G63C: the yeast fitness was not above 0.5.

With C24G C30U C34U, the yeast fitness is not above 0.5.

With C24G G41C, the yeast fitness is 0.582.

In the case of C24G G25C C30G U32C A57G, the yeast fitness was not above 0.5.

Turning to C24G C46U G58C C61U, the yeast fitness is 0.597.

On to C24G G25A C31G U64C, for which the yeast fitness is 0.75.

On to C24G C49U C61A, for which the yeast fitness is not above 0.5.

For C24G C34G G48A U54A G63C, the yeast fitness is not above 0.5.

With C24U A42C C46A U54A, the yeast fitness is not above 0.5.

On to C24G G38A U53A, for which the yeast fitness was not above 0.5.

With C24G G56A A57C, the yeast fitness is not above 0.5.

Consider C24G C61G G68A, for which the yeast fitness is not above 0.5.

On to C24G C34U A36C, for which the yeast fitness is not above 0.5.

On to C24G C31U G50C, for which the yeast fitness stood at 0.56.

Take C24G A42C G68A: the yeast fitness was not above 0.5.

Regarding C24G A45G G51C U54A G56C, the yeast fitness is not above 0.5.

C24G C30U A40G G44A U47C G51C: the yeast fitness was not above 0.5.

As for C24U A36U C60A, the yeast fitness is not above 0.5.

As to C24G G38A U64A, the yeast fitness was not above 0.5.

Turning to C24G G50C G68C, the yeast fitness was found to be 0.629.

As for C24G C30A A40C A57G C61U, the yeast fitness is not above 0.5.

As for C24G A37G, the yeast fitness is 0.612.

As for C24U A43C C49U G51U, the yeast fitness was not above 0.5.

Take C24G C33G C60A G63A: the yeast fitness is not above 0.5.

Regarding C24G C27G A36U G38C C60G C66A, the yeast fitness was not above 0.5.

For C24G A45G U53G, the yeast fitness is not above 0.5.

As to C24U A43U U47C, the yeast fitness turned out to be 0.794.

As to C24G U47C G68C A70C, the yeast fitness was not above 0.5.

For C24G C49U A57U, the yeast fitness is not above 0.5.

Consider C24G C29U G38C, for which the yeast fitness stood at 0.62.

C24U A43G A69U: the yeast fitness was 0.819.

C24G G48C C49U: the yeast fitness was not above 0.5.

Take C24G C49U: the yeast fitness worked out at 0.576.

Turning to C24G C49G, the yeast fitness was 0.544.

For C24G C30U C49G, the yeast fitness was 0.664.

For the variant C24G U35C, the yeast fitness is not above 0.5.

As to C24U A37G A43G A70U, the yeast fitness is not above 0.5.

On to C24G G68C, for which the yeast fitness came to 0.599.

As for C24G G44C C66U, the yeast fitness was not above 0.5.

Take C24G C49G G56A: the yeast fitness was 0.574.

In the case of C24G A42C A70U, the yeast fitness is 0.616.

Regarding C24U A45U G58A A65G, the yeast fitness stood at 0.794.

As to C24G C33G G63A, the yeast fitness is not above 0.5.

With C24G C29U A42G G51C, the yeast fitness was not above 0.5.

Turning to C24G A37G G56A G58A G67A, the yeast fitness is not above 0.5.

Turning to C24G C31A C33U U35A A57G U64C, the yeast fitness was not above 0.5.

As to C24G C27U C33U A45G G50C G68A, the yeast fitness is not above 0.5.

With C24G G39C C61U, the yeast fitness is not above 0.5.

Consider C24G U47G U53C, for which the yeast fitness came to 0.713.

Take C24G C31G C33U C46G U54G G67U: the yeast fitness was determined as 0.645.

On to C24G C27U G51C U64A, for which the yeast fitness is not above 0.5.

For C24G C33U C49G A57U C61G, the yeast fitness was not above 0.5.

Consider C24G A43C G48A G58A G68C, for which the yeast fitness is not above 0.5.

With C24G A40G A57U G68A, the yeast fitness is not above 0.5.

For the variant C24U A37G G39A G48C G68U, the yeast fitness is not above 0.5.

With C24G A40C A69C, the yeast fitness was not above 0.5.

Take C24G U32C: the yeast fitness is 0.599.

For C24G A42G A43U C46U C62U, the yeast fitness is not above 0.5.

As for C24G G25C C27A A40C G51A, the yeast fitness was not above 0.5.

Regarding C24G A43G U47A U53A G68C, the yeast fitness is not above 0.5.

In the case of C24G U26A, the yeast fitness turned out to be 0.609.

In the case of C24G A40G G50C C66U, the yeast fitness is not above 0.5.

For C24G G63C A65U, the yeast fitness worked out at 0.596.

Regarding C24G C49A C62G G68U, the yeast fitness was not above 0.5.

On to C24U A43C A57C, for which the yeast fitness is not above 0.5.

Consider C24G C55G, for which the yeast fitness amounted to 0.649.

As to C24G C55A, the yeast fitness was determined as 0.66.

For C24G G39C C61U C66U, the yeast fitness was not above 0.5.

Turning to C24G U35C C49U C61G, the yeast fitness was determined as 0.54.

C24G G56C U59A C60G C62G A70C: the yeast fitness worked out at 0.617.

In the case of C24G A40C C49A A69U, the yeast fitness is 0.589.

For C24G C55A A70C, the yeast fitness was not above 0.5.

C24G U28C U32G A69G: the yeast fitness is not above 0.5.

As for C24U A45U C55U G67U, the yeast fitness is not above 0.5.

C24G U26A A37G G48A: the yeast fitness was not above 0.5.

C24G G25C A45G: the yeast fitness stood at 0.512.

Turning to C24G A57U G58A A65U, the yeast fitness was not above 0.5.

With C24G A57U G67C, the yeast fitness came to 0.612.

As to C24G C61U A69U, the yeast fitness stood at 0.516.

C24G U53G U54A G58C: the yeast fitness worked out at 0.552.

In the case of C24G C46U G50A G56C C62A C66U, the yeast fitness is not above 0.5.

As for C24G C33U A43G U47A C60A, the yeast fitness was not above 0.5.

As to C24G A43G G63U U64A, the yeast fitness amounted to 0.577.

Consider C24G C30A G44C U47C U59A, for which the yeast fitness was not above 0.5.

With C24G C61U, the yeast fitness was determined as 0.59.

For C24G C60A G67A, the yeast fitness was determined as 0.693.

On to C24G U53G C60A, for which the yeast fitness is not above 0.5.

As for C24G C31U C61U, the yeast fitness was not above 0.5.

As to C24G G58A, the yeast fitness worked out at 0.675.

Take C24G G58C: the yeast fitness was found to be 0.573.

Regarding C24G U26A C60G, the yeast fitness was not above 0.5.

As to C24U A45U G58A, the yeast fitness turned out to be 0.647.

Turning to C24G G38A, the yeast fitness came to 0.519.

Consider C24G C31G G68A A70U, for which the yeast fitness is not above 0.5.

C24G U28G A45C U47C U64A: the yeast fitness was 0.6.

Turning to C24U A43U U47G U53C, the yeast fitness is not above 0.5.

Regarding C24G C29G C46G G67C, the yeast fitness is not above 0.5.

Consider C24G U28G C46G, for which the yeast fitness was not above 0.5.

On to C24U A40U C55U U59A, for which the yeast fitness worked out at 0.548.

As for C24G U26G C34A A36C, the yeast fitness is not above 0.5.

Consider C24G G44C G58C G68U, for which the yeast fitness is 0.516.

Take C24G U54A A65U C66U: the yeast fitness was not above 0.5.

As to C24G G25A C61G G67C G68A, the yeast fitness came out at 0.676.

Regarding C24G C55U C61A, the yeast fitness is 0.515.

With C24G C29G C49G, the yeast fitness was not above 0.5.

Regarding C24G C31G C33A G50C C55G A57U C62U U64C, the yeast fitness is not above 0.5.

In the case of C24U A36U A37G A40C, the yeast fitness was not above 0.5.

As to C24G C27U U53A, the yeast fitness is not above 0.5.

In the case of C24G A40C U64A A65C, the yeast fitness is not above 0.5.

As for C24G C29A A40G G50C, the yeast fitness is not above 0.5.

Turning to C24U A57C, the yeast fitness was 0.601.

Regarding C24G C29A G44C C61U, the yeast fitness turned out to be 0.787.

As to C24G C30A A69C, the yeast fitness was found to be 0.547.

Turning to C24G C30U C34U C55A, the yeast fitness is not above 0.5.

On to C24G U47A, for which the yeast fitness is 0.57.

For C24G U47G, the yeast fitness is not above 0.5.

In the case of C24G U47C, the yeast fitness was 0.688.

Take C24G A45C A69U: the yeast fitness stood at 0.611.

Regarding C24U A57C C60U G67C, the yeast fitness was not above 0.5.

Consider C24U A43U, for which the yeast fitness came out at 1.01.

Take C24G C30U A43U C60G A65C: the yeast fitness is not above 0.5.

Take C24G C33U A65U: the yeast fitness was not above 0.5.

In the case of C24U A45U A57C G68A, the yeast fitness is not above 0.5.

Turning to C24G U26A C29G U32A, the yeast fitness was 0.516.

With C24G C29A A43U, the yeast fitness is not above 0.5.

As to C24G U53A, the yeast fitness was 0.533.

In the case of C24G C49A U53A G67A, the yeast fitness was not above 0.5.

For C24U A42U G52A, the yeast fitness is 0.563.

As to C24G C61G C62U C66U, the yeast fitness was not above 0.5.

C24G G38C G50C: the yeast fitness is not above 0.5.

With C24G A57G A70G, the yeast fitness was not above 0.5.

As to C24G C33G, the yeast fitness was 0.666.

In the case of C24G C33U, the yeast fitness turned out to be 0.646.

Consider C24U A42G, for which the yeast fitness is 0.956.

In the case of C24U A42U, the yeast fitness came out at 0.875.

Take C24G C30A U47C: the yeast fitness was determined as 0.586.

On to C24G A37G G52C U64C, for which the yeast fitness is 0.602.

C24U A36C A43U A69U: the yeast fitness is 0.517.

As for C24U A40G G58C, the yeast fitness is 0.579.

Regarding C24G C33U A37U G38A, the yeast fitness was not above 0.5.

Take C24U A45G A65G: the yeast fitness came out at 0.757.

Turning to C24G A43C A57U, the yeast fitness is not above 0.5.
